We go through five molecules from PMC9237996 (Toxicological Sciences, 2022).

Data set [1] concerns HepG2 cells. The data set is described as follows: Seahorse oxygen consumption rate. Type of data set: cell-based. The settings on record: DILIsym input parameter. The gist of the method: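 Oxygen consumption rate was measured in HepG2 cells after 24 h incubation with the test compound. It was related to intracellular compound concentration, measured by LC/MS/MS on a parallel culture with lysate values corrected for lysate and cell volume. Three independent studies were run on HepG2 cells, each in triplicate. The data were translated into DILIsym v6A mitochondrial-dysfunction parameters (ETC inhibition, uncoupling).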

Data set [2] relates to HepG2 cells. The experiment in a line: ROS formation by dihydroethidium. The data set is classed as cell-based. The settings on record: for RNS/ROS production rate constant 1: DILIsym input parameter, oxidative stress. The gist of the method: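 HepG2 cells were exposed to a range of test-compound concentrations for 6 or 24 h, and ROS formation was read by dihydroethidium fluorescence. Three independent studies were run, each in triplicate. Intracellular compound level came from LC/MS/MS of cell lysate from a parallel culture, corrected for lysate and cell volume. DILIsym oxidative-stress parameters were fit by simulating the data under a steady-state in vitro dosing scheme.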

The target of data set [3] is bile salt export pump (BSEP) (Homo sapiens, UniProt O95342). The experiment in a line: BSEP membrane vesicle taurocholate transport inhibition. Type of data set: biochemical. A digest of the protocol: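 ATP-dependent taurocholate uptake into membrane vesicles carrying human BSEP. Transport inhibition was measured across several taurocholate concentrations crossed with several test-compound concentrations. Data were fit with Michaelis-Menten kinetics to give the Ki and the inhibition type. These values were then used as inputs to DILIsym v6A.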

For data set [4] the following is noted: 12 weeks, clinical data, cited from earlier work.

Each structure is given as a SMILES string. Read-outs that look alike come from different tables or passages of the source.

Chain of bile salt export pump (BSEP) (O95342 whole entry): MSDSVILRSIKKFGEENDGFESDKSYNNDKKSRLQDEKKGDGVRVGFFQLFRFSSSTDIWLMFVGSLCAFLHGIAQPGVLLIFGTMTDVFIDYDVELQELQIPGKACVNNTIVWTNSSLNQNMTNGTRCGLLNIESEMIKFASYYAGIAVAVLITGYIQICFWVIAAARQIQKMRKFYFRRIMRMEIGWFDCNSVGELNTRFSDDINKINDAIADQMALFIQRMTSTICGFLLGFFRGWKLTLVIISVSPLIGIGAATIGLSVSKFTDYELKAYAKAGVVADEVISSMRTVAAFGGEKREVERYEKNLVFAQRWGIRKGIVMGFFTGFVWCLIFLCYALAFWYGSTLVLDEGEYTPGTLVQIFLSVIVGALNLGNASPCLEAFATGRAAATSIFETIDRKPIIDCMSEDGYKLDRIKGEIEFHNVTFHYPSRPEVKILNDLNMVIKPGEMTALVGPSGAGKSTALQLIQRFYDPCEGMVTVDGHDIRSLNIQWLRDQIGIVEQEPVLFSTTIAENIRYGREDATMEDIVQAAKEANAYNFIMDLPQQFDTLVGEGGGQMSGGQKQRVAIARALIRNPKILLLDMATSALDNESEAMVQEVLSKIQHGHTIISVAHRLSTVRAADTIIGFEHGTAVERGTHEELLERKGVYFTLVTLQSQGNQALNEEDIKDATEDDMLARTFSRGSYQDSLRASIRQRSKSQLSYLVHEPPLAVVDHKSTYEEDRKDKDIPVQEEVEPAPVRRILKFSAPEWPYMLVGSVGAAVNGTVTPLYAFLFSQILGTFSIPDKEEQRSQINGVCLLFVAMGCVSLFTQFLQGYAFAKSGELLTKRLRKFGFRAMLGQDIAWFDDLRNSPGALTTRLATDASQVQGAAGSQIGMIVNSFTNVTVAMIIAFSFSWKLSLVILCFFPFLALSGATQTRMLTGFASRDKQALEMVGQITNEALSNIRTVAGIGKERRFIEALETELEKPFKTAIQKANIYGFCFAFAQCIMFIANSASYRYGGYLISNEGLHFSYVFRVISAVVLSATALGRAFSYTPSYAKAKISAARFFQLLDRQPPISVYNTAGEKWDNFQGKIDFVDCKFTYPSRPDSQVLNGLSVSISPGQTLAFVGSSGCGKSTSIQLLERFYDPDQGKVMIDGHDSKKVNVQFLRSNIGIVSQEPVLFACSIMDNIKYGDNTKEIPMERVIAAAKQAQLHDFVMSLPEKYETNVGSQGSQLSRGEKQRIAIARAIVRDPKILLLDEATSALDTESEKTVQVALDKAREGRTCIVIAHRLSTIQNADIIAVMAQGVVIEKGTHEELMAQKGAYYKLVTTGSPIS

For the molecule `Cc1cc(C[C@@H](NC(=O)N2CCC(c3cc4ccccc4[nH]c3=O)CC2)C(=O)N2CCN(C3CCN(C)CC3)CC2)cc2cn[nH]c12` [Zavegepant, zavegepant], in the data set on HepG2 cells [1] (mitochondrial dysfunction), the “Coefficient for ETC Inhibition 3” value is given as 2 µM, the “Coefficient for ETC inhibition 1” value came to 1600 µM and the “Max inhibitory effect for ETC inhibition 3” value (from here on “Max inhibitory effect”) stood at 1.5 Dimensionless. The “RNS/ROS production rate constant 1” value with HepG2 cells [2] was “No ROS production”. Further, the “Oxidative stress / increase in ROS in vitro” value in the data set with HepG2 cells [2] (qualitative, DHE staining, HepG2, 24-h incubation) is “did not cause an increase in ROS”. Further, in data set [3], the “BSEP inhibition alpha value” turned out to be 1.368 Dimensionless, the Ki is > 340 µM and the “mode of inhibition for BSEP” value is recorded as “mixed”.
For the molecule `O=C(N[C@@H]1CC[C@@H](c2cccc(F)c2F)CN(CC(F)(F)F)C1=O)N1CCC(n2c(=O)[nH]c3ncccc32)CC1` [Telcagepant, telcagepant], the “Observed ALT > 3X ULN in Clinic” value in data set [4] (140 mg BID) is given as 1.9% (5/263); in data set [4] (280 mg BID), 3.2% (8/265). For the same molecule, the “Uncoupler 1 effect Hill” value in the data set with HepG2 cells [1] (Telcagepant—High parameter set) and in the data set on HepG2 cells [1] (Telcagepant—Low parameter set) was “No effect” throughout. Moreover, the “Uncoupler 1 effect Km” value with HepG2 cells [1] (Telcagepant—High parameter set) and with HepG2 cells [1] (Telcagepant—Low parameter set) was “No effect” each time. Also, the “Uncoupler 1 effect Vmax” value with HepG2 cells [1] (Telcagepant—High parameter set) and with HepG2 cells [1] (Telcagepant—Low parameter set) was “No effect” each time. The “RNS/ROS production rate constant 1” value in the data set on HepG2 cells [2] (Telcagepant—High parameter set) and in the data set with HepG2 cells [2] (Telcagepant—Low parameter set) was 0.0972 M⁻¹ s⁻¹ throughout. For the same molecule, the Ki in data set [3] was 19 µM. The “mode of inhibition for BSEP” value in data set [3] is “mixed”. The “BSEP inhibition alpha value” in data set [3] (Telcagepant—High parameter set) and in data set [3] (Telcagepant—Low parameter set) was 4.32 Dimensionless in each case.
`C[C@@H]1[C@H](c2ccccc2)C[C@H](NC(=O)c2cnc3c(c2)C[C@@]2(C3)C(=O)Nc3ncccc32)C(=O)N1CC(F)(F)F` [Ubrogepant, ubrogepant]: in the data set on HepG2 cells [1] (mitochondrial dysfunction), the “Max inhibitory effect” value was 0.4 Dimensionless, the “Uncoupler 1 effect Hill” value worked out at 4.3 Dimensionless and the “Uncoupler 1 effect Vmax” value turned out to be 22.5 Dimensionless. Moreover, in the data set with HepG2 cells [2], the “RNS/ROS production rate constant 1” value was found to be 0.0458 M⁻¹ s⁻¹. Moreover, in data set [3], the “BSEP inhibition alpha value” is on record as “No inhibition” and the “mode of inhibition for BSEP” value is “mixed”.
Regarding `C[C@@H]1[C@H](c2c(F)ccc(F)c2F)C[C@H](NC(=O)c2cnc3c(c2)C[C@@]2(C3)C(=O)Nc3ncccc32)C(=O)N1CC(F)(F)F` [Atogepant, atogepant], in the data set on HepG2 cells [1] (mitochondrial dysfunction), the “Coefficient for ETC Inhibition 3” value was 0.1 µM, the “Coefficient for ETC inhibition 1” value is listed as 38 170 µM, the “Max inhibitory effect” value was 0.2 Dimensionless and the “Uncoupler 1 effect Hill” value is on record as “No effect”. Also, in the data set on HepG2 cells [1] (mitochondrial dysfunction), the “Uncoupler 1 effect Km” value was “No effect” and the “Uncoupler 1 effect Vmax” value is listed as “No effect”. Moreover, in the data set with HepG2 cells [2], the “RNS/ROS production rate constant 1” value stood at 0.0947 M⁻¹ s⁻¹. Besides, in data set [3], the “BSEP inhibition alpha value” stood at 0.64 Dimensionless and the Ki stood at 144 µM.
For the molecule `N[C@@H]1c2cccnc2[C@H](OC(=O)N2CCC(n3c(=O)[nH]c4ncccc43)CC2)CC[C@H]1c1cccc(F)c1F` [Rimegepant, rimegepant], in the data set with HepG2 cells [1] (mitochondrial dysfunction), the “Coefficient for ETC Inhibition 3” value was determined as 1.89 µM, the “Coefficient for ETC inhibition 1” value turned out to be 3470 µM, the “Max inhibitory effect” value was found to be 0.45 Dimensionless and the “Uncoupler 1 effect Hill” value was “No effect”. In addition, in the data set on HepG2 cells [1] (mitochondrial dysfunction), the “Uncoupler 1 effect Km” value was “No effect” and the “Uncoupler 1 effect Vmax” value was “No effect”. Also, the “RNS/ROS production rate constant 1” value in the data set with HepG2 cells [2] was 0.0972 M⁻¹ s⁻¹. Moreover, in data set [3], the “BSEP inhibition alpha value” was “Competitive”, the Ki was found to be 27.2 µM and the “mode of inhibition for BSEP” value was “competitive”.

The term Ki denotes a measure of affinity in units of concentration, obtained from inhibition or displacement.
